# Most compounds without a hit are left out; they make up all but 5.4% or so of the library.
# PostGolgi yeast = growth inhibition of a yeast mutant, post-Golgi transport screen | post-Golgi transport phenotypic cell assay | inhibition, % at 10 µM | AID 739 | hit rate 0.9% among 98,000;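 note: yeast cells grown in 1536-well plates; yeast grown about 18 h at 30C before absorbance read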
# PostGolgi ctrl = yeast control strain growth, post-Golgi counter-screen; efflux-deficient yeast background strain, growth absorbance A615, 16 h; inhibition, % at 10 µM; hit rate 5% among 98,000
# Ecoli WT expand = blocks growth of wild type E. coli BW25113; OD600 absorbance; growth inhibition, % at 100 µM; hit rate 0.15% among 98,000; AID 710;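 active = growth inhibition above about 50% at one test dose, limit read from the data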;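 note: growth measured after 20 h incubation at 37 °C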
# Ecoli tolC = E. coli tolC mutant growth inhibition; AID 573; E. coli BW25113 tolC mutant growth, OD615; hit rate 2.2% among 65,000; growth inhibition, % at 10 µM (by protocol);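 active = growth inhibition at or above a cutoff equal to the mean over every tested compound plus 3 SD, cut at about 60% in these data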;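 note: growth measured after 20 h incubation at 37 °C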
#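 Test system: E. coli BW25113 ΔtolC::kan bacteria; incubation: 37 °C, 20 h exposure; medium: LB broth supplemented with 50 µg/mL kanamycin; read-out basis: percent growth inhibition; signal: A615 absorbance measurement; compound: 10 µM final, single dose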
# PLAP act = activates human placental alkaline phosphatase | P05187 | purified PLAP enzyme, luminescent substrate read-out; hits give high values | activation fold at 20 µM | hit rate 1.2% among 96,000 | AID 696; in the data active = activation fold above about 2
# Target sequence (P05187 whole entry, looked up): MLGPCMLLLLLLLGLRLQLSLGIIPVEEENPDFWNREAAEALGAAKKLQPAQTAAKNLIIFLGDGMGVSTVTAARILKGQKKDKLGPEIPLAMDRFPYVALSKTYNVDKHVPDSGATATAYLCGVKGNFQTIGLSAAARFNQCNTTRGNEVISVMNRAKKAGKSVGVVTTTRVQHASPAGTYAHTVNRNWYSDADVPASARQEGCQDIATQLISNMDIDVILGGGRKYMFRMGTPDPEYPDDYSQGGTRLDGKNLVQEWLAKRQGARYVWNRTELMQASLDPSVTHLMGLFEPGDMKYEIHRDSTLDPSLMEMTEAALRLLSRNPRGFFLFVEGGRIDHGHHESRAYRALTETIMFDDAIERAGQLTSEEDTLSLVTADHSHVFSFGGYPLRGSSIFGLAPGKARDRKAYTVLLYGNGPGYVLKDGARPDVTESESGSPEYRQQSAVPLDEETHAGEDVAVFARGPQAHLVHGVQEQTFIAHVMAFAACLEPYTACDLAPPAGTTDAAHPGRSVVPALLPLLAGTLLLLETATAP
# HePTP inh = blocks human HePTP tyrosine phosphatase | P35236 | recombinant HePTP phosphatase activity, OD absorbance | inhibition, % at 20 µM | hit rate 0.64% among 110,000; in the data active = inhibition above about 50%;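 note: plate controls were vehicle for no effect and reference inhibitor for full effect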
# Starred values were filed as active, the others as inactive; nt = not tested or not shown. Cut-off read from the data, not from the text of the source, unless noted: active = inhibition above about 30%; inactive = the rest.
SMILES,PostGolgi yeast,PostGolgi ctrl,Ecoli WT expand,Ecoli tolC,PLAP act,HePTP inh
O=C(Nc1ccc(-c2cn3ccccc3n2)cc1)c1cccc(Br)c1,nt,nt,nt,nt,nt,102*
CCOc1cc(C(=S)N2CCCCC2)cc(Br)c1O,nt,nt,nt,nt,nt,-1
COc1ccc(/C=C2\SC(=S)N(c3cccc(Br)c3)C2=O)cc1,nt,nt,nt,nt,nt,12
CCC(Oc1ccccc1)C(=O)Nc1cc(Cl)ccc1Cl (stereo not given),nt,nt,nt,nt,nt,-2
CN(C)CCNC=C(C(=O)Nc1ccc(Cl)cc1Cl)C(=O)Nc1ccc(Cl)cc1Cl,40*,99*,-6,nt,1.6,nt
CN(Cc1ccccc1)Cc1nc2c(c(=O)n(C)c(=O)n2C)n1CCc1ccccc1,nt,nt,nt,23,nt,nt
CCn1c(-c2c[nH]c3ccccc23)n[nH]c1=S,40*,0,6,-2,1,11
O=C(NC12CC3CC(CC(C3)C1)C2)C12CC3CC(C1)CC(n1cnc(Cl)n1)(C3)C2,-5,45*,-9,nt,1,nt
O=C(Nc1ccccc1)C(C(=O)Nc1ccccc1)C12CC3CC(CC(C3)C1)C2,nt,nt,nt,nt,nt,6
COc1ccccc1N/C=C/C(=O)c1ccc(Cl)cc1,nt,nt,nt,nt,nt,2
COc1ccc(C(=O)Nc2cccc3ccccc23)cc1Br,nt,nt,nt,nt,nt,-3
COc1ccc2nc3oc(C(=O)N4CCN(c5cccc(C(F)(F)F)c5)CC4)cc3cc2c1,-1,2,-7,-3,1,-4
COC(=O)c1ccccc1-c1ccc(/C=c2\sc3nc4ccccc4n3c2=O)o1,nt,nt,nt,nt,nt,-8
CCOc1cc(/C=C2\C(=O)N(c3ccc(S(N)(=O)=O)cc3)N=C2C)cc(Cl)c1O,nt,nt,nt,nt,nt,6
CC(=O)Nc1ccccc1NS(=O)(=O)c1ccc(Cl)cc1,36*,5,3,nt,1.4,-3
Cc1ccc(NC(=O)c2ccc(NS(=O)(=O)c3c(C)noc3C)cc2)cc1C,2,1,7,76*,1.3,4
O=C(Cn1nnc(-c2ccc(F)cc2)n1)N/N=C/c1ccc(-c2ccc3c(c2)COC3=O)o1,nt,nt,nt,nt,nt,10
O=S(=O)(NCC1CCCO1)c1ccc2c(c1)OCCO2 (stereo not given),2,-3,13,-3,0.9,3
COc1ccc(Cl)cc1NC(=O)c1ccccc1N(Cc1ccccc1)S(=O)(=O)c1ccc(C)cc1,nt,nt,nt,nt,nt,4
CCOC(=O)C1CCN(Cc2cnc(Oc3ccc(Cl)cc3C)s2)CC1,49*,17,2,nt,1.3,nt
O=C(N/N=C/C=C/c1ccccc1)c1n[nH]c2c1CCC2,25,3,-18,nt,2.4*,nt
O=C(Cc1cn2ccsc2n1)Nc1nc2c(s1)CCCC2,7,11,9,59,2*,6
c1ccc(COc2ccc(OCCn3cncn3)cc2)cc1,-1,3,7,1,0.9,4
O=c1c2ccccc2c(-c2ccccc2)nn1Cc1ccc(Cl)cc1,-8,6,-10,nt,0.9,nt
O=c1c2ccccc2nc(-c2ccco2)n1Cc1ccccc1,14,24,-3,-7,1,-2
SMILES,PostGolgi yeast,PostGolgi ctrl,Ecoli WT expand,Ecoli tolC,PLAP act,HePTP inh
Cc1nc2ncnn2c(N2CCN(C(c3ccccc3)c3ccccc3)CC2)c1C,16,28,6,62*,1.6,2
COC(=O)c1ccc(Oc2c(C(F)(F)F)oc3c(CN4CCN(C)CC4)c(O)ccc3c2=O)cc1,-4,35*,5,nt,1.5,nt
COc1cc(OC)cc(C(=O)N[C@H](C(=O)NC23CC4CC(CC(C4)C2)C3)C(C)C)c1,47*,28,-13,nt,1,nt
O=C(CC(C(=O)N1CCc2ccccc21)n1ccnc1)NCc1cccnc1 (stereo not given),33*,6,5,-9,nt,-8
O=S(=O)(c1ccc(Oc2ccc(Br)cc2)cc1)N1CCOCC1,16,63*,-10,53,1,5
CCOC(=O)c1sc(Nc2ccc(C)cc2C)nc1C,4,52*,10,nt,0.9,nt
Cc1ccccc1-c1cc(-c2ccccc2O)n[nH]1,0,52*,26,100*,1.3,4
C(=Nc1ccc(N=Cc2ccccn2)cc1)c1ccccn1,nt,nt,nt,nt,nt,-18
COc1ccc2c(c1)CCc1c(C(=O)N3CCCc4ccccc43)noc1-2,-4,14,-13,71*,1.3,11
COCCNS(=O)(=O)c1ccccc1,-9,-4,0,nt,0.9,nt
COc1ccc(CCNC(=O)C2CCN(Cc3nc(-c4ccc(Cl)cc4)oc3C)CC2)cc1OC,nt,nt,nt,4,nt,-5
COc1ccc(S(=O)(=O)Cc2ccc(C(=O)N3CCN(c4cccc(C)c4)C(C)C3)o2)cc1 (stereo not given),-8,47*,3,13,1.4,0
CC(=O)Nc1ccc(-c2nnc(SCC(=O)Nc3ccc4c(c3)oc3ccccc34)n2C)cc1,-6,5,1,nt,1.2,nt
CCCCn1c(NC(=O)c2ccccc2Cl)c(C#N)c2nc3ccccc3nc21,33*,18,-6,99*,1.4,1
COc1cc(NC(=O)c2nn3c(c2Cl)NC(c2cccs2)CC3C(F)(F)F)cc([N+](=O)[O-])c1 (stereo not given),nt,nt,nt,nt,nt,6
CCN(CC)c1nc2ccccc2nc1C(C#N)C(=O)NCCCOC (stereo not given),9,26,1,25,1.2,9
CC1CC(C)(C)N(C(=O)CSc2ccc(-c3ccc(F)cc3)nn2)c2ccccc21 (stereo not given),-23,37*,-5,nt,1.2,nt
COc1cccc(-c2nnc(NC(=O)C(C)C)o2)c1,-11,-2,9,nt,0.9,nt
O=C1CC(c2ccco2)CC(O)=C1C=Nc1ccc(Br)cc1 (stereo not given),-3,1,-3,nt,0.7,nt
Cc1ccc(N2C(=O)/C(=C\c3ccc(-c4ccc(Cl)c(C(=O)O)c4)o3)C(=O)NC2=S)cc1,nt,nt,nt,nt,nt,66*
C=CCn1c(SCC(=O)Nc2ccc3c(c2)OCO3)nnc1-c1cc(Br)ccc1O,0,14,-3,74*,1.3,5
CCCSc1nnc2n(C)c(=O)c3c4c(sc3n12)CCC4,4,3,1,8,1.7,9
Cc1cccc(NS(=O)(=O)c2ccc([N+](=O)[O-])cc2)c1C,nt,nt,nt,nt,nt,-11
Cc1cc2cc(CNC(=O)c3ccc(S(=O)(=O)N(C)C)cc3)ccc2n1C,3,31*,-2,nt,1,nt
COc1ccc(/C=N/Nc2nnc(-c3ncc[nH]3)c3ccccc23)cc1,-2,8,-6,nt,1.2,nt
SMILES,PostGolgi yeast,PostGolgi ctrl,Ecoli WT expand,Ecoli tolC,PLAP act,HePTP inh
CC(CCC(=O)Nc1ccc(F)cc1)CC(=O)Nc1ccc(F)cc1 (stereo not given),nt,nt,nt,nt,nt,8
CC(C)c1ccc(-c2cc(C(=O)N3N=C(C(F)F)CC3(O)C(F)F)c3ccccc3n2)cc1 (stereo not given),1,23,-15,nt,2.1*,nt
Cc1ccc2oc(-c3ccc(NC(=O)c4cccnc4)cc3)nc2c1,-7,66*,-2,10,1.4,-12
O=C1CC(c2ccccc2)CC2=C1C(c1cccc([N+](=O)[O-])c1)Nc1ccc(C(=O)c3ccccc3)cc1N2 (stereo not given),nt,nt,nt,nt,nt,8
N#C/C(=C/c1ccc(O)c([N+](=O)[O-])c1)C(=O)Nc1cccc(Br)c1,nt,nt,nt,nt,nt,102*
CCN(CC)C(=O)c1c(NC(=O)c2ccc([N+](=O)[O-])cc2)sc2c1CCCCC2,nt,nt,nt,nt,nt,-11
CCOC(=O)c1cc2c(ccn2C)n1CC(=O)N1CCN(c2ccccc2OC)CC1,32*,-1,8,7,1.5,9
CC(C)(C)n1nnnc1CN(Cc1cccnc1)Cc1ccccc1Cl,50*,20,7,nt,1.6,nt

# Screening results: PubChem, several laboratories
